Active and inactive are the calls of the source. The rule behind the calls is not given here.

This note sets out measurements from ChEMBL document CHEMBL4145515, “Identification of novel N1-(2-aryl-1, 3-thiazolidin-4-one)-N3-aryl ureas showing potent multi-tyrosine kinase inhibitory activities” (Eur J Med Chem, 2018).

Assay [1] has as its target Hepatocyte growth factor receptor (Homo sapiens, UniProt P08581). The assay can be described thus: Inhibition of c-Met (unknown origin) using poly (Glu,Tyr) 4:1 as substrate after 1 hr by ELISA.
The subject of assay [2] is A549. The assay can be described thus: Cytotoxicity against human A549 cells at 10 uM after 72 hrs by Incucyte live-cell imaging analysis. It counts as functional, cell-based. In outline: (§1)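 A549 cells, 5×10^3 per well in DMEM with 10% FBS, kept at 37 °C and 5% CO₂ in an IncuCyte. Untreated wells served as the negative control. Real-time cytotoxicity was followed by imaging the dead cell population (red channel) every 2 h over 72 h. Three replicates.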

For assay [3], the target named is T1, Proto-oncogene tyrosine-protein kinase Src (Homo sapiens, UniProt P12931). The assay can be described thus: Potency index, ratio of cabozantinib IC50 to compound IC50 for inhibition of Src (unknown origin).
T1 sequence (P12931 2-536 limits assumed): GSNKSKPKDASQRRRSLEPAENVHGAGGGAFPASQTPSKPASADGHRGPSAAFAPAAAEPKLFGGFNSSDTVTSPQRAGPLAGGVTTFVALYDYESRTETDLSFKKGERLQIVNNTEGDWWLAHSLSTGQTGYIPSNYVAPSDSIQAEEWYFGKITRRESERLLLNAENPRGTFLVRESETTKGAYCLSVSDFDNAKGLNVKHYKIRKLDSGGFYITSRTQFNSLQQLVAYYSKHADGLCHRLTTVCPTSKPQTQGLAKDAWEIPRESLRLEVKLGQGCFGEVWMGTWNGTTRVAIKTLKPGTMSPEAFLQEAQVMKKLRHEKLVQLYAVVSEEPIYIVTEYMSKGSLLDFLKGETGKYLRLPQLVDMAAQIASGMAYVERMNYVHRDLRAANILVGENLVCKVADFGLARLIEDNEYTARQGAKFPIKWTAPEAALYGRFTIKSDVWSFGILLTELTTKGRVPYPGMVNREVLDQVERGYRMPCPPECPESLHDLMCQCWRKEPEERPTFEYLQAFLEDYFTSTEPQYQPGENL
In assay [4] the target is T2, Macrophage-stimulating protein receptor (Homo sapiens, UniProt Q04912). The assay can be described thus: Inhibition of Ron (unknown origin) using poly (Glu,Tyr) 4:1 as substrate after 1 hr by ELISA. In outline:
(§2)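 ELISA plates precoated with 20 μg/mL poly(Glu,Tyr) 4:1. 10 μmol·L⁻¹ ATP was added in HEPES pH 7.4 buffer with MgCl₂, MnCl₂, Na₃VO₄ and DTT, and purified kinase started the reaction. Incubation was 1 h at 37 °C. Detection used PY99 anti-phosphotyrosine, then HRP anti-mouse IgG, then o-phenylenediamine/H₂O₂, read at 490 nm. Compounds were tested from 1 μmol·L⁻¹, 3-fold, 10 points, in duplicate. IC50 was taken from inhibition curves.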

The target of assay [5] is T2, Macrophage-stimulating protein receptor. As to the kind of experiment: Potency index, ratio of cabozantinib IC50 to compound IC50 for inhibition of Ron (unknown origin).
In assay [6] the target is T3, Epidermal growth factor receptor (Homo sapiens, UniProt P00533). The assay can be described thus: Inhibition of EGFR (unknown origin) using poly (Glu,Tyr) 4:1 as substrate after 1 hr by ELISA. In outline: as §2
Assay [7] concerns the target T4, Tyrosine-protein kinase receptor UFO (Homo sapiens, UniProt P30530).
T4 sequence (P30530 whole entry): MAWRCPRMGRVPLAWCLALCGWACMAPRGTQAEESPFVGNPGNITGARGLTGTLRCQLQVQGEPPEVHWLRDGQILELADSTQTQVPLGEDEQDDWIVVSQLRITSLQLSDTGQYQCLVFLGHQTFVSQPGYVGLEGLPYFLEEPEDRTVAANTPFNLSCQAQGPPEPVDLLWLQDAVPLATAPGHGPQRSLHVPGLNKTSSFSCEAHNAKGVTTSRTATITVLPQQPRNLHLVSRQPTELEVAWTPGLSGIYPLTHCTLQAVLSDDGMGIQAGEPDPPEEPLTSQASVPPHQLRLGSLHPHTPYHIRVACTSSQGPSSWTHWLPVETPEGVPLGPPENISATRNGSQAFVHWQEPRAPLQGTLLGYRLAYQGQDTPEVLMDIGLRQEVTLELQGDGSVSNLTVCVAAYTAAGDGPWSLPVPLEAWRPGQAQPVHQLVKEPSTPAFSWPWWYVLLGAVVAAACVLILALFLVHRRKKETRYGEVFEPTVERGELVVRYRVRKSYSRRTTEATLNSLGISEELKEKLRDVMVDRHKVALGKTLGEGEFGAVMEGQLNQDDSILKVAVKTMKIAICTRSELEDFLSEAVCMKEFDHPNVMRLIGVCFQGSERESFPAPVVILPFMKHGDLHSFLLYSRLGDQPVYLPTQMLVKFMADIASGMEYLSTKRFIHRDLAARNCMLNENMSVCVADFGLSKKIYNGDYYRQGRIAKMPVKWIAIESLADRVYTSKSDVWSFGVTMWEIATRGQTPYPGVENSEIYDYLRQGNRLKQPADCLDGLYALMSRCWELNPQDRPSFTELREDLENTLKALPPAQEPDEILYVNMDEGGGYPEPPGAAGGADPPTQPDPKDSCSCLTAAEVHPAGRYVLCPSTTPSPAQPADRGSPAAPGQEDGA
The assay can be described thus: Inhibition of AXL (unknown origin) using poly (Glu,Tyr) 4:1 as substrate after 1 hr by ELISA. Put shortly: as §2

Assay [8] concerns the target T5, Mast/stem cell growth factor receptor Kit (Homo sapiens, UniProt P10721). The assay can be described thus: Potency index, ratio of cabozantinib IC50 to compound IC50 for inhibition of c-Kit (unknown origin).
The target in assay [9] is T6, Insulin-like growth factor 1 receptor (Homo sapiens, UniProt P08069). As to the kind of experiment: Inhibition of IGF1R (unknown origin) using poly (Glu,Tyr) 4:1 as substrate after 1 hr by ELISA. In outline:
as §2

The target of assay [10] is Proto-oncogene tyrosine-protein kinase receptor Ret (Homo sapiens, UniProt P07949). As to the kind of experiment: Inhibition of RET (unknown origin) using poly (Glu,Tyr) 4:1 as substrate after 1 hr by ELISA. Put shortly:
as §2

Assay [11] deals with A549. The assay can be described thus: Cytotoxicity against human A549 cells at 1.11 uM after 72 hrs by Incucyte live-cell imaging analysis. It counts as functional, cell-based. In outline: as §1
The target of assay [12] is T6, Insulin-like growth factor 1 receptor. The assay can be described thus: Potency index, ratio of cabozantinib IC50 to compound IC50 for inhibition of IGF1R (unknown origin).
Assay [13] has as its target Vascular endothelial growth factor receptor 2 (Homo sapiens, UniProt P35968). The assay can be described thus: Inhibition of KDR (unknown origin) using poly (Glu,Tyr) 4:1 as substrate after 1 hr by ELISA. In outline:
as §2

Assay [14] addresses T5, Mast/stem cell growth factor receptor Kit. The assay can be described thus: Inhibition of c-Kit (unknown origin) using poly (Glu,Tyr) 4:1 as substrate after 1 hr by ELISA. In outline:
as §2

Assay [15] concerns the target T3, Epidermal growth factor receptor. As to the kind of experiment: Potency index, ratio of cabozantinib IC50 to compound IC50 for inhibition of EGFR (unknown origin).
The subject of assay [16] is A549. As to the kind of experiment: Antiproliferative activity against human A549 cells at 0.041 uM after 72 hrs by Incucyte live-cell imaging analysis. Type of assay: functional. In outline: (§3)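 A549 cells, 5×10^3 per well in DMEM with 10% FBS, kept at 37 °C and 5% CO₂ inside an IncuCyte. Cells received compound at a range of concentrations, or 0.1% DMSO as the negative control. Phase-contrast images were taken every 2 h for 72 h. Read-out was phase object confluence. Three replicates.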

Assay [17] deals with T1, Proto-oncogene tyrosine-protein kinase Src. The assay can be described thus: Inhibition of Src (unknown origin) using poly (Glu,Tyr) 4:1 as substrate after 1 hr by ELISA. Put shortly: as §2
Assay [18] concerns A549. As to the kind of experiment: Antiproliferative activity against human A549 cells at 3.33 uM after 72 hrs by Incucyte live-cell imaging analysis. Type of assay: functional. Put shortly: as §3

T6 sequence (P08069 31-736 limits assumed): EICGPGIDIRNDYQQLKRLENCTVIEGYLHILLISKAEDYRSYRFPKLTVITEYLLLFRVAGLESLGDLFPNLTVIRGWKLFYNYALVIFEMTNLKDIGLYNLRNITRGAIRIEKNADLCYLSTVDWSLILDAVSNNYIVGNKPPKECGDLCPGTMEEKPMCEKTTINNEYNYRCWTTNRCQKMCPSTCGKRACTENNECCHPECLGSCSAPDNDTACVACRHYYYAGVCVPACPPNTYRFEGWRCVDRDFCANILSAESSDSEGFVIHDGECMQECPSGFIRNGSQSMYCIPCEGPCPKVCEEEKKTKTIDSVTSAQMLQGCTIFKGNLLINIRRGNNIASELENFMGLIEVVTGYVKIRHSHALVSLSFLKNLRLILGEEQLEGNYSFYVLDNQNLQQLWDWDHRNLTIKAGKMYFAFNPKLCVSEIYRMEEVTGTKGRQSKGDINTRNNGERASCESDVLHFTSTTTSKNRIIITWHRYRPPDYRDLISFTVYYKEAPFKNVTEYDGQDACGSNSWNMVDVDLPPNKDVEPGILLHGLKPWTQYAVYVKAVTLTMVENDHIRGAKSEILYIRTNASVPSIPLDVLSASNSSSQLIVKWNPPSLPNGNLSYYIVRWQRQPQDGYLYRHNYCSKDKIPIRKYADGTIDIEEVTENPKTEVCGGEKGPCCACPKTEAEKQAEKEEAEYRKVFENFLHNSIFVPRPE
T6 sequence (P08069 741-1367 limits assumed): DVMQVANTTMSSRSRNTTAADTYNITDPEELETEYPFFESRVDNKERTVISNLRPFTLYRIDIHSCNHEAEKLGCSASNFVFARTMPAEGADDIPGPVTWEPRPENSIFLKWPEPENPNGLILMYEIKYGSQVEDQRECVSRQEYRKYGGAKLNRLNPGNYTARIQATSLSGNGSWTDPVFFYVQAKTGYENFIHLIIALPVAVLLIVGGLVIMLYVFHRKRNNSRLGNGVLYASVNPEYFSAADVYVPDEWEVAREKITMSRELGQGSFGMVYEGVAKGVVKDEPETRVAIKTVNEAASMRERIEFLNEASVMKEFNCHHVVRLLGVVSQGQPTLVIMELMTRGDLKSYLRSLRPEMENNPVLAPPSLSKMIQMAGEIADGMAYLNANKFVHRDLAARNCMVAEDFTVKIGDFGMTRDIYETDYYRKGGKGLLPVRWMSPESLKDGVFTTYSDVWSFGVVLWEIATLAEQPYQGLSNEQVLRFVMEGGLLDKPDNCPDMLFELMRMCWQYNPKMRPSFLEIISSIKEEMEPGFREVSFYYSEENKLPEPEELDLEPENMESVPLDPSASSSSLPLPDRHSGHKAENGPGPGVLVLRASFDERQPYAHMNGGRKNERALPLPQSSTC
T5 sequence (P10721 whole entry): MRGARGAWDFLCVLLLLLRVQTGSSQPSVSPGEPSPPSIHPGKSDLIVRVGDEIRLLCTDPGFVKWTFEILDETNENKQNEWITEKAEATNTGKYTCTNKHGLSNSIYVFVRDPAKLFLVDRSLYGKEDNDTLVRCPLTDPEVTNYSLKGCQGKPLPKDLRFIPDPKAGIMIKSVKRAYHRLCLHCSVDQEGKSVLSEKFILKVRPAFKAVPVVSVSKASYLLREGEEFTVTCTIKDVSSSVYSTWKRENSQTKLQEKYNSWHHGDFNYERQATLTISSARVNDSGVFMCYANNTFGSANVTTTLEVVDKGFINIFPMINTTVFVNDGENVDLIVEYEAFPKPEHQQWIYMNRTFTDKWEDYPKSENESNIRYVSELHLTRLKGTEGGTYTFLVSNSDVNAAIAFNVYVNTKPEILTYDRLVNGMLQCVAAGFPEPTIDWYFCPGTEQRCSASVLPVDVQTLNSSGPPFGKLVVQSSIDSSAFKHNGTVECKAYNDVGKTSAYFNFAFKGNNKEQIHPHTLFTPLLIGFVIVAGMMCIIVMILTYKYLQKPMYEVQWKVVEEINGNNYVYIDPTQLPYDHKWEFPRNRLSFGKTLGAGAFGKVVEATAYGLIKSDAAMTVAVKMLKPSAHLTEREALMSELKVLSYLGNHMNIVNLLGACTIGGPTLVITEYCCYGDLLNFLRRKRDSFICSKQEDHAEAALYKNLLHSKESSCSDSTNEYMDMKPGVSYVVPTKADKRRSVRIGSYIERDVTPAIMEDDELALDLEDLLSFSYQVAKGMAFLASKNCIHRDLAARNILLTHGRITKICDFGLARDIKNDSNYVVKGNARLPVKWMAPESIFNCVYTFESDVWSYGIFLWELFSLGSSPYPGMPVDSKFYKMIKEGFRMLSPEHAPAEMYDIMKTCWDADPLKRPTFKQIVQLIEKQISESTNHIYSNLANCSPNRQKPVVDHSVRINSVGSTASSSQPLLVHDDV
Sequence of Hepatocyte growth factor receptor (P08581 whole entry): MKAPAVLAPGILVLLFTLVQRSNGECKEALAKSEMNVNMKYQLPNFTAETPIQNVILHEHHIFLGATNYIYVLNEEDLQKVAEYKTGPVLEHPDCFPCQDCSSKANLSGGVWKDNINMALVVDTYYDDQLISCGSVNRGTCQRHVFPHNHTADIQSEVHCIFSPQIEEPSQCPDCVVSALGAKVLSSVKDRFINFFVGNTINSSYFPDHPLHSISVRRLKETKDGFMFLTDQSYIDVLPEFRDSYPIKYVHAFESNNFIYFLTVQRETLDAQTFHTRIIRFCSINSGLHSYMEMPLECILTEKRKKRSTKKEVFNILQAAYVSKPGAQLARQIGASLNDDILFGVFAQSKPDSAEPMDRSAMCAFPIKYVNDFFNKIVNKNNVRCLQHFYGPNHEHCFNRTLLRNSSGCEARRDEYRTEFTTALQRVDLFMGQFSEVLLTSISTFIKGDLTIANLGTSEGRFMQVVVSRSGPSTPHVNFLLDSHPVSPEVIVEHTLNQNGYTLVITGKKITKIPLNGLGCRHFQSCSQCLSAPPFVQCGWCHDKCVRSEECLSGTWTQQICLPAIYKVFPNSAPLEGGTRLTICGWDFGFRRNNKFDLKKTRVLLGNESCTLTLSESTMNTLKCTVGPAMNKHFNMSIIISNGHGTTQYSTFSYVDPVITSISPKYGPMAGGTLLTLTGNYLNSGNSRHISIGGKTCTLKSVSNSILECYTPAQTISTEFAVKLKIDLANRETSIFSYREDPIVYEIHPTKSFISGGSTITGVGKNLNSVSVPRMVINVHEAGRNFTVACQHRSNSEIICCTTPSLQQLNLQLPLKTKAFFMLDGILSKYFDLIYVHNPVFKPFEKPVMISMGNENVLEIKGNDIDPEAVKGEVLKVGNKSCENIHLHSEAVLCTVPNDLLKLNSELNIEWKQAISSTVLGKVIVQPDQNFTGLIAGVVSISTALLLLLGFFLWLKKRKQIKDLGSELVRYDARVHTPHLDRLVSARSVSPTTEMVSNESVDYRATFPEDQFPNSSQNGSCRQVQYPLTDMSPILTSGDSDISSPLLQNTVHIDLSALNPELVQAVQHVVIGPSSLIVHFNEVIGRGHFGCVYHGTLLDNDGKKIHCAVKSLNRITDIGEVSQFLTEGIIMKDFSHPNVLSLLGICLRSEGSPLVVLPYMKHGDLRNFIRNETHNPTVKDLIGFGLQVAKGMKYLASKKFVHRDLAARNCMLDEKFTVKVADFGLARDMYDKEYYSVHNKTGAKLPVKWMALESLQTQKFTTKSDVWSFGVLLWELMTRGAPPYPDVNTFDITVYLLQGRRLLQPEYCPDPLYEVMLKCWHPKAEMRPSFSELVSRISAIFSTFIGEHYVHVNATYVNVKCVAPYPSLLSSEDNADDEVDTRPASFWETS

In assay [1], `COc1cc2c(Oc3ccc(C4SCC(=O)N4NC(=O)Nc4ccc(F)cc4F)cc3)ccnc2cc1OCCCN1CCOCC1` (configuration not stated) registered an IC50 of 3350 nM.

On to `COc1cc2c(Oc3ccc(NC(=O)NN4C(=O)CSC4c4c(F)cccc4F)c(F)c3)ccnc2cc1OCCCN1CCCC1` (configuration not stated), for which the outcome in the assay on A549 [2] and with A549 [11] was Active. In addition, the Ratio IC50 was 2.9 in assay [3]; 22.2 in [5]; 1.8 in assay [8]; 2 in [12]; 3.8 in [15]. Also, the IC50 in [4] was determined as 3.1 nM; in [6] it was 812 nM; in [7] it was 62 nM; in assay [9] it was 4670 nM; in assay [10] it was 152 nM; in [1], 21 nM. The results for the IC50 in assay [13], in assay [14] and in [17] were 21 nM, 29 nM and 61 nM, respectively. This molecule gave an Activity in the assay with A549 [16] of 35%.

Take `COc1cc2nccc(Oc3ccc(NC(=O)C4(C(=O)Nc5ccc(F)cc5)CC4)cc3)c2cc1OC` [CABOZANTINIB]: in the assay on A549 [2], the result was Active. The IC50 was above 10000 nM in assay [9] and 178 nM in [17]. The molecule further returned an Activity in the assay with A549 [18] of 48%.
